Laboratory results reported in ChEMBL document CHEMBL4354828, “Discovery of Taniborbactam (VNRX-5133): A Broad-Spectrum Serine- and Metallo-β-lactamase Inhibitor for Carbapenem-Resistant Bacterial Infections” (J Med Chem, 2020).
In brackets after ≈: the same amount, converted by molar mass.

What was measured:
[1] = test system: Pseudomonas aeruginosa; assay: Inhibition of VIM in Pseudomonas aeruginosa CDC-0457 assessed as cefepime antibacterial activity at 8 ug/ml after 16 to 20 hrs by CLSI-based microbroth dilution method
[2] = test system: Pseudomonas aeruginosa; assay: Inhibition of KPC-2/PDC-42 in Pseudomonas aeruginosa CDC-0356 assessed as cefepime antibacterial activity at 8 ug/ml after 16 to 20 hrs by CLSI-based microbroth dilution method (Rvb > […] ug/ml)
[3] = Inhibition of bacterial CMY-2 using nitrocefin as substrate preincubated for 15 mins followed by susbtrate addition and measured after 10 mins by spectrophotometric method; parameters: species or system Bacteria
[4] = Inhibition of bacterial CTX-M-15 using cefotaxime as substrate preincubated for 15 mins followed by susbtrate addition and measured after 10 mins by spectrophotometric method; parameters: species or system Bacteria
[5] = test system: Escherichia coli; assay: Inhibition of NDM-1/CMY-6/OXA-1 in Escherichia coli CDC-0055 assessed as meropenem antibacterial activity at 4 ug/ml after 16 to 20 hrs by CLSI-based microbroth dilution method (reference value: […] ug/ml)
[6] = test system: Escherichia coli; assay: Inhibition of NDM-1/CMY-6/OXA-1 in Escherichia coli CDC-0055 assessed as piperacillin antibacterial activity at 16 ug/ml after 16 to 20 hrs by CLSI-based microbroth dilution method
In short: (§1)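 MDR β-lactamase-producing Gram-negative clinical isolates. […] MIC was reported as the inhibitor concentration that restores the partner's antibacterial activity.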

[7] = test system: Klebsiella pneumoniae ATCC BAA-1705; assay: Inhibition of KPC-2 in Klebsiella pneumoniae ATCC BAA 1705 assessed as meropenem antibacterial activity at 4 ug/ml after 16 to 20 hrs by CLSI-based microbroth dilution method (reference value: […] ug/ml)
[8] = test system: Acinetobacter baumannii; assay: Inhibition of VIM-1/VIM-2/VIM-4/NDM-1 in Acinetobacter baumannii assessed as cefepime antibacterial activity at 4 ug/ml after 16 to 20 hrs by CLSI-based microbroth dilution method
In short: (§2)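 Panel of 14 clinical isolates expressing class B VIM- or NDM-type MBLs: E. coli (4), E. cloacae (2), K. pneumoniae (4), P. aeruginosa (1), A. baumannii (3).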

[9] = test system: Escherichia coli; assay: Inhibition of NDM-1/CMY-6/OXA-1 in Escherichia coli CDC-0055 assessed as cefepime antibacterial activity at 8 ug/ml after 16 to 20 hrs by CLSI-based microbroth dilution method
In short: as §1

[10] = test system: Enterobacter cloacae; assay: Inhibition of VIM-1/VIM-2/VIM-4/NDM-1 in Enterobacter cloacae assessed as cefepime antibacterial activity at 4 ug/ml after 16 to 20 hrs by CLSI-based microbroth dilution method
In short: as §2

[11] = test system: Klebsiella pneumoniae; assay: Inhibition of VIM-1/VIM-2/VIM-4/NDM-1 in Klebsiella pneumoniae assessed as cefepime antibacterial activity at 4 ug/ml after 16 to 20 hrs by CLSI-based microbroth dilution method
[12] = Inhibition of bacterial SHV-5 using cefotaxime as substrate preincubated for 15 mins followed by susbtrate addition and measured after 10 mins by spectrophotometric method; parameters: species or system Bacteria
[13] = test system: Escherichia coli; assay: Inhibition of NDM in Escherichia coli CDC-0452 assessed as piperacillin antibacterial activity at 16 ug/ml after 16 to 20 hrs by CLSI-based microbroth dilution method (Rvb > […] ug/ml)
[14] = Inhibition of bacterial IMP-1 using nitrocefin as substrate preincubated for 15 mins followed by susbtrate addition and measured after 10 mins by spectrophotometric method; parameters: species or system Bacteria
[15] = test system: Escherichia coli; assay: Inhibition of VIM-1/VIM-2/VIM-4/NDM-1 in Escherichia coli assessed as cefepime antibacterial activity at 4 ug/ml after 16 to 20 hrs by CLSI-based microbroth dilution method
In short: as §2

[16] = test system: Pseudomonas aeruginosa; assay: Inhibition of KPC-2/PDC-42 in Pseudomonas aeruginosa CDC-0356 assessed as piperacillin antibacterial activity at 16 ug/ml after 16 to 20 hrs by CLSI-based microbroth dilution method (Rvb > […] ug/ml)
[17] = test system: Escherichia coli; assay: Inhibition of TEM/CTX-M/SHV/Cephalosporinase in Escherichia coli EC1552 assessed as cefepime antibacterial activity at 4 ug/ml after 16 to 20 hrs by CLSI-based microbroth dilution method (reference value: […] ug/ml)
[18] = Inhibition of bacterial VIM-2 using nitrocefin as substrate preincubated for 15 mins followed by susbtrate addition and measured after 10 mins by spectrophotometric method; parameters: species or system Bacteria
In short: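 Purified β-lactamase inhibition. IC50 values are the average of duplicates unless otherwise indicated.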

[19] = Inhibition of bacterial OXA-48 using nitrocefin as substrate preincubated for 15 mins followed by susbtrate addition and measured after 10 mins by spectrophotometric method; parameters: species or system Bacteria
[20] = test system: Pseudomonas aeruginosa; assay: Inhibition of KPC-2/PDC-42 in Pseudomonas aeruginosa CDC-0356 assessed as meropenem antibacterial activity at 4 ug/ml after 16 to 20 hrs by CLSI-based microbroth dilution method (reference value: […] ug/ml)
[21] = test system: Pseudomonas aeruginosa; assay: Inhibition of VIM in Pseudomonas aeruginosa CDC-0457 assessed as meropenem antibacterial activity at 4 ug/ml after 16 to 20 hrs by CLSI-based microbroth dilution method
[22] = test system: Escherichia coli; assay: Inhibition of NDM in Escherichia coli CDC-0452 assessed as meropenem antibacterial activity at 4 ug/ml after 16 to 20 hrs by CLSI-based microbroth dilution method (reference value: […] ug/ml)
[23] = test system: Pseudomonas aeruginosa; assay: Inhibition of VIM-1/VIM-2/VIM-4/NDM-1 in Pseudomonas aeruginosa assessed as cefepime antibacterial activity at 4 ug/ml after 16 to 20 hrs by CLSI-based microbroth dilution method
In short: as §2

[24] = test system: Enterobacter cloacae; assay: Inhibition of TEM/CTX-M/SHV/Cephalosporinase in Enterobacter cloacae CH23 assessed as cefepime antibacterial activity at 4 ug/ml after 16 to 20 hrs by CLSI-based microbroth dilution method (Rvb > […] ug/ml)
[25] = Inhibition of bacterial KPC-2 using imipenem as substrate preincubated for 15 mins followed by susbtrate addition and measured after 10 mins by spectrophotometric method; parameters: species or system Bacteria
[26] = Inhibition of bacterial NDM-1 using cefepime as substrate preincubated for 15 mins followed by susbtrate addition and measured after 10 mins by spectrophotometric method; parameters: species or system Bacteria
[27] = test system: Klebsiella pneumoniae; assay: Inhibition of TEM/CTX-M/SHV in Klebsiella pneumoniae 9032 assessed as cefepime antibacterial activity at 4 ug/ml after 16 to 20 hrs by CLSI-based microbroth dilution method (reference value: […] ug/ml)

C[C@]1(Cn2ccnn2)[C@H](C(=O)O)N2C(=O)C[C@H]2S1(=O)=O [TAZOBACTAM]
MIC [1]: > 16 µg/mL
MIC [2]: > 16 µg/mL
IC50 [3]: 410 nM
IC50 [4]: 1 nM
MIC [5]: > 16 µg/mL
MIC [6]: > 16 µg/mL
MIC [7]: 8 µg/mL (≈ 26.6 µM)
MIC50 [8]: > 32 µg/mL
MIC90 [8]: > 32 µg/mL
MIC [9]: > 16 µg/mL
MIC50 [10]: > 32 µg/mL
MIC90 [10]: > 32 µg/mL
MIC50 [11]: > 32 µg/mL
MIC90 [11]: > 32 µg/mL
IC50 [12]: 15 nM
MIC [13]: > 16 µg/mL
IC50 [14]: > 100000 nM
MIC50 [15]: > 32 µg/mL
MIC90 [15]: > 32 µg/mL
MIC [16]: > 16 µg/mL
MIC [17]: 4 µg/mL (≈ 13.3 µM)
IC50 [18]: > 100000 nM
IC50 [19]: 550 nM
MIC [20]: > 16 µg/mL
MIC [21]: > 16 µg/mL
MIC [22]: > 16 µg/mL
MIC50 [23]: > 32 µg/mL
MIC90 [23]: > 32 µg/mL
MIC [24]: > 16 µg/mL
IC50 [25]: 1700 nM
IC50 [26]: > 100000 nM
MIC [27]: 4 µg/mL (≈ 13.3 µM)
